From ChEMBL document CHEMBL4325920, “Discovery of Clinical Candidate BMS-823778 as an Inhibitor of Human 11β-Hydroxysteroid Dehydrogenase Type 1 (11β-HSD-1)” (ACS Med Chem Lett, 2018) come the findings set out here.

A short description of series [1]: Stability of the compound in oxidative solution. The format is physicochemical.
Series [2] is described as follows: Stability of the compound in aqueous buffer at pH 1.1 to pH 7.4 at 40 degC measured after 1 week. The format is physicochemical. The note with it: pH 1.1, 168 h.
Series [3] can be described thus: Aqueous solubility of the compound at pH 1 using crystalline sample. The format is physicochemical.
A short description of series [4]: Stability of the compound in solid state. It is filed as physicochemical.
Series [5] in a line: Stability of the compound in hydrolytic solution. The format is physicochemical.
Series [6] can be described thus: Stability of the compound under high intensity light/UV light measured after 12 weeks using crystalline solid sample. The format is physicochemical. The note with it: 2016 h.
A short description of series [7]: Aqueous solubility of the compound at pH 6.5 using crystalline sample. It is filed as physicochemical.
Series [8] can be described thus: Stability of the compound at 50 degC measured after 12 weeks using crystalline solid sample. It is filed as physicochemical. The note with it: 2016 h.
Series [9] concerns the target 11-beta-hydroxysteroid dehydrogenase 1 (Mus musculus, UniProt P50172). Put plainly: Inhibition of recombinant mouse 11beta-HSD1 expressed in HEK293 cell microsomes using [3H]cortisone as substrate after 4 hrs by homogeneous immuno-radiometric scintillation proximity assay.
Series [10] deals with T1, Nuclear receptor subfamily 1 group I member 2 (Homo sapiens, UniProt O75469).
T1 sequence (O75469 whole entry): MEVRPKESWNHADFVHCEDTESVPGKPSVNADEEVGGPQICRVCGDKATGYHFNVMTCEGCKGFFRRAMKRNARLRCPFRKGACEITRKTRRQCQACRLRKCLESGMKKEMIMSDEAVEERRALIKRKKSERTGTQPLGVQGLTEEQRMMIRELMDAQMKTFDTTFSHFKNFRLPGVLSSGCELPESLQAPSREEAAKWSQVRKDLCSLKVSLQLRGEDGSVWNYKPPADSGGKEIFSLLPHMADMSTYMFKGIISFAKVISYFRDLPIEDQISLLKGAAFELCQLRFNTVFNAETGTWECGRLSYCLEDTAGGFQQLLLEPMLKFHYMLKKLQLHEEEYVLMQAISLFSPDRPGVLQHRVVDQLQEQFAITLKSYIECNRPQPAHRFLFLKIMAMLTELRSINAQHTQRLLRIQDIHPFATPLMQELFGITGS
Briefly: Activation of PXR (unknown origin). It is filed as ADME.

Series [11] is described as follows: Protein binding in human plasma. The format is ADME, cell-free. The settings on record: read-out: PPB (converted).
The nature of series [12]: Volume of distribution at steady state in cynomolgus monkey at 1 mg/kg, iv by LC-MS/MS analysis. The format is ADME, organism-based, Macaca fascicularis. The note with it: in vivo, read-out: Vdss.
Series [13] is described as follows: Volume of distribution at steady state in Balb/C mouse at 5 mg/kg, iv by LC-MS/MS analysis. The format is ADME, organism-based. The settings on record: in vivo, read-out: Vdss.
Series [14] can be described thus: Oral bioavailability in Balb/C mouse at 10 mg/kg by LC-MS/MS analysis. The format is ADME, organism-based. The note with it: in vivo. A digest of the protocol: (§1)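 Given orally as a homogenized suspension, to mouse and to cynomolgus monkey.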
The nature of series [15]: Efflux ratio of permeability from basolateral to apical side over apical to basolateral side in human Caco2 cells at 3 uM. The note with it: caco-2, 3 µM.
For series [16], the target named is Cytochrome P450 3A4 (Homo sapiens, UniProt P08684). Briefly: Inhibition of human CYP3A4. The format is ADME.
Cytochrome P450 3A4, sequence (P08684 whole entry): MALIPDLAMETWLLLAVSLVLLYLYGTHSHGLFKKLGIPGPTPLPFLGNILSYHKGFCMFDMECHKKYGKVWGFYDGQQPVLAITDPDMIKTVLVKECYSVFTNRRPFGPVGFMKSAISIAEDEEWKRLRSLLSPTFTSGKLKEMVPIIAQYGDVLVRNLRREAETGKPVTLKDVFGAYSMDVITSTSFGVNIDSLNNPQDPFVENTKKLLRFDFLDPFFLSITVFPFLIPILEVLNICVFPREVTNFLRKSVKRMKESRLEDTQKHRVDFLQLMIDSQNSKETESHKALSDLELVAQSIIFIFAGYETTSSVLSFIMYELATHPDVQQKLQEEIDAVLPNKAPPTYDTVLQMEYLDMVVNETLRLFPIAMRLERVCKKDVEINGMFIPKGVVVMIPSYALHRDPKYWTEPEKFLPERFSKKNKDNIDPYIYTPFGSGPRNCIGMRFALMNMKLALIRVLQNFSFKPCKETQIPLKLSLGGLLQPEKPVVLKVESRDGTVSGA
In series [17] the test system is Mus musculus. Put plainly: Ex vivo inhibition of 11beta-HSD1 in diet induced obese mouse adipose tissue assessed as reduction in conversion of dehydrocorticosterone to corticosterone administered via oral gavage pretreated for 3 hrs followed by dehydrocorticosterone addition by LC-MS analysis. The format is functional.
A short description of series [18]: Permeability of the compound by PAMPA. The format is ADME. The settings on record: read-out: permeability.
Series [19] deals with Cytochrome P450 2C9 (Homo sapiens, UniProt P11712). Briefly: Inhibition of human CYP2C9. It is filed as ADME.
Cytochrome P450 2C9, sequence (P11712 whole entry): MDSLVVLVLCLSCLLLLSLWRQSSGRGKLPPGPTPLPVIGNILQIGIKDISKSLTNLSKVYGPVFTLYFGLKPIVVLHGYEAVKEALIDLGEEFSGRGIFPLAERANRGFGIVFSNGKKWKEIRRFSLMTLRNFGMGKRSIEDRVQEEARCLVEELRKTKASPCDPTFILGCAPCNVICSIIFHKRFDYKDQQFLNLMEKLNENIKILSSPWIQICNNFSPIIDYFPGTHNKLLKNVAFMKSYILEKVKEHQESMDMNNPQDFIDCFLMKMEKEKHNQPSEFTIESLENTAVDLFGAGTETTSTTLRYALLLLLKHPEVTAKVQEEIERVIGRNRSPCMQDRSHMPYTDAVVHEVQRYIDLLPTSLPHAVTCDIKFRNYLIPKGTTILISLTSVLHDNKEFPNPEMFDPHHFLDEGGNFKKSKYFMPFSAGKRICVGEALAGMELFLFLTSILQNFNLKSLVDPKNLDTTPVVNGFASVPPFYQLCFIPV
Series [20] deals with T2, hERG (KCNH2) (Homo sapiens, UniProt Q12809). Put plainly: Inhibition of human ERG at 30 uM by whole-cell patch clamp method relative to control.
T2 sequence (Q12809 whole entry): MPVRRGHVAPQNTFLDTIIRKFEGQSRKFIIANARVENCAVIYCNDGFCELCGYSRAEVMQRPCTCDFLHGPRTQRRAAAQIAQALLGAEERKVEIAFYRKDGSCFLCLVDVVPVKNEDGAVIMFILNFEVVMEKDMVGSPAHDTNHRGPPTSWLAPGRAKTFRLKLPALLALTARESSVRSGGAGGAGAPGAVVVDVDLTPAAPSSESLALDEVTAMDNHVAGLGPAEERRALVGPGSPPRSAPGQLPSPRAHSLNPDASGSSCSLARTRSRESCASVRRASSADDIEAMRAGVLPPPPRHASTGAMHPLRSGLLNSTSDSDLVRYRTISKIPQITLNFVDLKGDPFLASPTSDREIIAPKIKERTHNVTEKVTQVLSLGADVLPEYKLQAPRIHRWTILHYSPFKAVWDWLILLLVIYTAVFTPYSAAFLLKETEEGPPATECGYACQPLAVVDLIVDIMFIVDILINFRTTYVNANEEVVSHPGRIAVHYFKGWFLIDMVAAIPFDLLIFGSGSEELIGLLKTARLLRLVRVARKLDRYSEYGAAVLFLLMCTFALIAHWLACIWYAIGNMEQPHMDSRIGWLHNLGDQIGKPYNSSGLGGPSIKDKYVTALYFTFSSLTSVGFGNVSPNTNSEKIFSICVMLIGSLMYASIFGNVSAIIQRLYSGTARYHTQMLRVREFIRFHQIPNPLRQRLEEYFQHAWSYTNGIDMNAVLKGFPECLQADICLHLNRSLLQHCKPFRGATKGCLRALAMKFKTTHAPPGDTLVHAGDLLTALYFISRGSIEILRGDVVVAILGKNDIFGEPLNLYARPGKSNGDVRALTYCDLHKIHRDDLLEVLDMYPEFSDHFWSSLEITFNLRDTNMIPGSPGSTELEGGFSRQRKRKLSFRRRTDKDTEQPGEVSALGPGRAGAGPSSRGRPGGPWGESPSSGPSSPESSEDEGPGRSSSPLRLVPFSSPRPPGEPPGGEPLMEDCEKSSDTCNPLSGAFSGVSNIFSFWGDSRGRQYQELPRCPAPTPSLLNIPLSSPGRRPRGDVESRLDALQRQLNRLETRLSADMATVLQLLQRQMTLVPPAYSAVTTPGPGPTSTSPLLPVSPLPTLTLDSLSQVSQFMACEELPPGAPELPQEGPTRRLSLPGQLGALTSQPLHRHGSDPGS
Series [21] in a line: Stability in rat microsomes assessed as parent compound remaining after 30 mins. It is filed as ADME, Microsome. The settings on record: read-out: Stability.
Series [22] in a line: Stability in human microsomes assessed as parent compound remaining after 30 mins. The format is ADME, Microsome. The settings on record: read-out: Stability.
Series [23] concerns the target T3, Cytochrome P450 1A2 (Homo sapiens, UniProt P05177).
T3 sequence (P05177 whole entry): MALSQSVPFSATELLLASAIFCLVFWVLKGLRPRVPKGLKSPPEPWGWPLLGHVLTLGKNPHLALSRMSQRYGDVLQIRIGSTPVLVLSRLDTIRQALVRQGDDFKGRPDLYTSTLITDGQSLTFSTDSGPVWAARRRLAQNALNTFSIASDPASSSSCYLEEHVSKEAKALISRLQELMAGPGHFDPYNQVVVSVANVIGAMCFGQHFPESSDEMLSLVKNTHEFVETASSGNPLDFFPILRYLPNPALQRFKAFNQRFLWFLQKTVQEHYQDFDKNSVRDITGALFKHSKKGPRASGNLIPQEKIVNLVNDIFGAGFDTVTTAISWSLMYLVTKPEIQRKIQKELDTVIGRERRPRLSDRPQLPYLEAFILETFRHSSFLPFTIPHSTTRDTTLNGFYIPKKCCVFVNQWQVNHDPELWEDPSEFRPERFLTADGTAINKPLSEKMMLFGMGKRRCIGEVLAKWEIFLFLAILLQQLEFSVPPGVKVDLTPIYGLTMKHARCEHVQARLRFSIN
Briefly: Inhibition of human CYP1A2. It is filed as ADME.

In series [24] the target is Cytochrome P450 2D6 (Homo sapiens, UniProt P10635). Briefly: Inhibition of human CYP2D6. The format is ADME.
Cytochrome P450 2D6, sequence (P10635 whole entry): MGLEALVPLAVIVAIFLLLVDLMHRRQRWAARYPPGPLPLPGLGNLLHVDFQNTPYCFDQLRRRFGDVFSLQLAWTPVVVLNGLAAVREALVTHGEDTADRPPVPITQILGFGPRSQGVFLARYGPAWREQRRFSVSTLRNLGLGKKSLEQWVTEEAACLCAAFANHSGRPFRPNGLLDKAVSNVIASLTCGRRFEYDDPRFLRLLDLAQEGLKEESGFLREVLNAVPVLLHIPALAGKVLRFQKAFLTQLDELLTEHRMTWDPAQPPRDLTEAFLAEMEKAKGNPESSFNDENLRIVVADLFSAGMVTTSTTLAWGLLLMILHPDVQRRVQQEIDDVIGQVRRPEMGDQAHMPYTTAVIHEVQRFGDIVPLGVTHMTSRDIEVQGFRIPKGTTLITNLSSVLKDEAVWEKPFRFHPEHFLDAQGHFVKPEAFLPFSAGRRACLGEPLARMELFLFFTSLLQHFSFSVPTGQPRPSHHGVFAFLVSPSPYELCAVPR
Series [25] can be described thus: Toxicity in mouse up to 100 mg/kg, po administered as single dose. The format is organism-based. The settings on record: in vivo.
The nature of series [26]: Toxicity in cynomolgus monkey assessed as emesis up to 100 mg/kg, po administered as single dose. The format is organism-based, Macaca fascicularis. The note with it: in vivo.
Series [27] deals with Mus musculus. Briefly: Selectivity ratio of ED50 for inhibition of 11beta-HSD1 in po dosed diet induced obese mouse to ED50 for ex vivo inhibition of 11beta-HSD1 in diet induced obese mouse adipose tissue administered via oral gavage. The format is functional.
The subject of series [28] is Cynomolgus monkey. Briefly: In-vivo inhibition of 11beta-HSD1 in po cynomolgus monkey assessed as reduction in conversion of dehydrocorticosterone to corticosterone pretreated for 30 to 60 mins followed by dehydrocorticosterone addition and measured after 30 to 120 mins by enzyme immunosorbent assay. It is filed as functional. The note with it: Macaca fascicularis.

Series [29] is described as follows: Total plasma clearance in Balb/C mouse at 5 mg/kg, iv by LC-MS/MS analysis. It is filed as ADME, organism-based.
Series [30] has as its target T2, hERG (KCNH2). Put plainly: Inhibition of human ERG at 10 uM by whole-cell patch clamp method relative to control.
Series [31] is described as follows: Protein binding in cynomolgus monkey plasma. The settings on record: read-out: PPB (converted). It is filed as ADME, cell-free, Macaca fascicularis.
The target in series [32] is 11-beta-hydroxysteroid dehydrogenase 1 (Homo sapiens, UniProt P28845). Put plainly: Inhibition of recombinant human 11beta-HSD1 expressed in HEK293 cell microsomes using [3H]cortisone as substrate after 4 hrs by homogeneous immuno-radiometric scintillation proximity assay. The format is cell-based.
11-beta-hydroxysteroid dehydrogenase 1 (Homo sapiens, UniProt P28845), sequence (P28845 whole entry): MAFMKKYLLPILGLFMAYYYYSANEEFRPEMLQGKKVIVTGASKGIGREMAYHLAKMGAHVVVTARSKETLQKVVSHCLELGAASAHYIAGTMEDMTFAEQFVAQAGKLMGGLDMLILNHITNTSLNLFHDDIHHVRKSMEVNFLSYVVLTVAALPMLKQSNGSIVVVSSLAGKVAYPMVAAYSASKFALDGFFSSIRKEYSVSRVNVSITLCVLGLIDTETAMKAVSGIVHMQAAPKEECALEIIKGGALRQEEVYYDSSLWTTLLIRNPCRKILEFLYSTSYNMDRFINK
Series [33] has as its system Mus musculus. Briefly: In-vivo inhibition of 11beta-HSD1 in po dosed diet induced obese mouse assessed as reduction in conversion of dehydrocorticosterone to corticosterone pretreated for 30 to 60 mins followed by dehydrocorticosterone addition and measured after 30 to 120 mins by enzyme immunosorbent assay. It is filed as functional.
A short description of series [34]: Protein binding in mouse plasma. The note with it: read-out: PPB (converted). The format is ADME, cell-free.
A short description of series [35]: Stability in cynomolgus monkey microsomes assessed as parent compound remaining after 30 mins. It is filed as ADME, Macaca fascicularis, Microsome. The settings on record: read-out: Stability.
Series [36] is described as follows: Genotoxicity in Salmonella typhimurium by Ames test. It is filed as toxicity. The settings on record: salmonella enterica subsp. enterica serovar typhimurium.
A short description of series [37]: Total plasma clearance in cynomolgus monkey at 1 mg/kg, iv by LC-MS/MS analysis. The format is ADME, organism-based, Macaca fascicularis.
Series [38] is described as follows: Genotoxicity in Escherichia coli by SOS chromotest. It is filed as toxicity.
A short description of series [39]: Stability in mouse microsomes assessed as parent compound remaining after 30 mins. The note with it: read-out: Stability. It is filed as ADME, Microsome.
A short description of series [40]: Oral bioavailability in cynomolgus monkey at 1.47 mg/kg by LC-MS/MS analysis. It is filed as ADME, organism-based, Macaca fascicularis. The settings on record: in vivo. A digest of the protocol:
as §1

The nature of series [41]: Inhibition of recombinant cynomolgus monkey 11beta-HSD1 expressed in HEK293 cell microsomes using [3H]cortisone as substrate after 4 hrs by homogeneous immuno-radiometric scintillation proximity assay. On the set-up: species or system Macaca fascicularis.
A short description of series [42]: Ratio of drug level in adipose tissue to plasma in diet induced obese mouse administered via oral gavage. It is filed as ADME. The note with it: adipose tissue and plasma.
In series [43] the target is Cytochrome P450 2C19 (Homo sapiens, UniProt P33261). Briefly: Inhibition of human CYP2C19. It is filed as ADME.
Cytochrome P450 2C19, sequence (P33261 whole entry): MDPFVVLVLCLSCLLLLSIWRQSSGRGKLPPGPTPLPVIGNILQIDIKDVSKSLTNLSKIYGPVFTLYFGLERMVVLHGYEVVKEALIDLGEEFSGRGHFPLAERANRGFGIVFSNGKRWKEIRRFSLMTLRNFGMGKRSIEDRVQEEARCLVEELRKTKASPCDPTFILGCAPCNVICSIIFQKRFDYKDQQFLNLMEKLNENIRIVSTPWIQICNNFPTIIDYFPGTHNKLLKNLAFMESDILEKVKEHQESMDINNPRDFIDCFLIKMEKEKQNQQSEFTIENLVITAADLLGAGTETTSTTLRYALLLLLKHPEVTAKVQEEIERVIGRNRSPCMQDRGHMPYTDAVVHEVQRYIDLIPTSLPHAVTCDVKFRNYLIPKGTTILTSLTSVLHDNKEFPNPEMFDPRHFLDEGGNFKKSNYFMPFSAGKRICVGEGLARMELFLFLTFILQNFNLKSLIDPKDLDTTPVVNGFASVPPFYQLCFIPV
The nature of series [44]: Selectivity ratio of ED50 for inhibition of 11beta-HSD1 in po dosed diet induced obese mouse to ED50 for inhibition of 11beta-HSD1 in po cynomolgus monkey. It is filed as functional.
The nature of series [45]: Ratio of drug level in liver to plasma in diet induced obese mouse administered via oral gavage. The format is ADME. The note with it: liver and plasma.

Some results are limits rather than exact numbers.

11-beta-hydroxysteroid dehydrogenase 1 (Mus musculus, UniProt P50172), sequence (P50172 whole entry): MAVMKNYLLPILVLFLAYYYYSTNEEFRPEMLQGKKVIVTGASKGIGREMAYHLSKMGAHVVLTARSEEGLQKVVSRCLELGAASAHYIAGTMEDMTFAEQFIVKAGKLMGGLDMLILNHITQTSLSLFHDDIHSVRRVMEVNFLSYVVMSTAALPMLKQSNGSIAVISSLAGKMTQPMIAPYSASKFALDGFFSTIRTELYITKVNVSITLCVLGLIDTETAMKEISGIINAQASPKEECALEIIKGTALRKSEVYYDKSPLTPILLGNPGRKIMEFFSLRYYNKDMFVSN

Regarding `CC(C)(O)c1cccn2c(C3(c4ccc(Cl)cc4)CC3)nnc12.Cl` [BMS-823778], the Stability entry in [1], in series [2], in series [4], in series [5], in series [6] and in [8] was “Stable” each time. For the same compound, the solubility (thermodynamic) amounted to 220 mg/mL in [3] and 0.5 mg/mL in [7].

In the case of `CC(C)(CCO)c1cccn2c(C3(c4ccc(Cl)cc4)CC3)nnc12`, in series [9], the half-maximal inhibitory concentration (IC50) was determined as 1.15 µM. In series [10], this compound came in with an EC50 of 1.3 µM.

For the compound `OCc1cccn2c(C3(c4ccc(Cl)cc4)CC3)nnc12`, the IC50 in series [9] is 3.8 µM. This compound also gave an EC50 in series [10] of 25 µM.

Regarding `CC(C)(O)c1cccn2c(C3(c4ccc(Cl)cc4)CC3)nnc12` [BMS-823778 FREE BASE], the fraction unbound in series [11] is 0.15; in series [31], 0.16; in series [34] it was 0.13. Besides, the Vd in series [12] is 2.3 L/kg; in series [13], 1.2 L/kg. Also, the bioavailability in series [14] worked out at 44%; in series [40], 100%. In addition, in [15], the Ratio was less than 2. Besides, the IC50 is more than 30 µM in series [16]; more than 30 µM in series [19]; more than 30 µM in series [23]; more than 30 µM in series [24]; 0.6 µM in [9]; more than 30 µM in series [43]. Besides, the ED50 in series [17] came to 5.2 mg/kg; in series [28], 0.6 mg/kg; in [33], 34 mg/kg. In addition, the Papp in series [18] is more than 50 ×10⁻⁶ cm/s. In addition, the inhibition at 30 µM in series [20] turned out to be 31.2%. The remaining at 0.5 h in series [21], in series [22], in series [35] and in series [39] was 96 to 100% each time. In addition, the Activity entry is reported as “Non-Toxic” in [25], “Toxic” in [26], “Non-Toxic” in [36] and “Non-Toxic” in series [38]. In addition, the “Ratio ED50” value is given as 6.5 in [27] and 57 in series [44]. Further, the figures for the Ki in [9], in [32] and in [41] were 0.38 µM, 0.0009 µM and 0.007 µM, respectively. For the same compound, the clearance was 2.3 mL/min/kg in series [29] and 1.2 mL/min/kg in [37]. The compound further showed an inhibition at 10 µM in series [30] of 19.8%. In [10], this compound came in with a 50% effective concentration (EC50) of more than 50 µM. For the same compound, the Kp in series [42] turned out to be 2.5; in series [45], 3.5.

In the case of `CC(C)(O)CCc1cccn2c(C3(c4ccc(Cl)cc4)CC3)nnc12`, the IC50 in series [9] was more than 10 µM. Also, the EC50 in series [10] was found to be 3.6 µM.
